Results on eight molecules are retold here after ChEMBL document CHEMBL2021826, “Ester and carbamate ester derivatives of Biochanin A: synthesis and in vitro evaluation of estrogenic and antiproliferative activities” (Bioorg Med Chem, 2012).

Active and inactive are the calls of the source. The rule behind the calls is not given here.

The species entered for experiment [1] is Homo sapiens. Put plainly: Estrogenic activity at estrogen receptor in human MCF7:D5L cells co-expressing ERE assessed as induction of luciferase gene expression at 10 micoM after 16 hrs by microplate reader relative to untreated vehicle control. In kind it is cell-based. The essentials: (§1)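 MCF-7:D5L cells (MCF-7 stably carrying ERE-driven luciferase reporter) plated at 12,000/well in phenol red-free MEM with 1 µg/mL insulin and 5% DCC-FBS. Compounds up to 10 µM, or DMSO (0.1% final), added 72 h after plating. Luciferase read 16 h later, as % of vehicle. Three independent experiments in triplicate.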

The subject of experiment [2] is MCF7. Nature of the experiment: Antiproliferative activity against estrogen-deficient human MCF7 cells at 1 uM after 72 hrs by MTT assay relative to untreated vehicle control. Type of experiment: functional. The essentials:
(§2)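 MCF-7 cells plated at 8000/well in phenol red-free MEM with 1 µg/mL insulin and 5% DCC-FBS (estrogen-free). Compounds up to 10 µM (0.01–10 µM), or DMSO vehicle at 0.1% final, added 24 h after plating. MTT conversion read 72 h later at 550 and 690 nm (reference), as % of vehicle. […] Three independent experiments in triplicate.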
In general terms: Formazan colour is commonly taken as a measure of viable cells.

Experiment [3] deals with MCF7. Put plainly: Growth stimulation of human MCF7:D5L cells co-expressing ERE assessed as increase in viable cell number by MTT assay. Type of experiment: functional, cell-based.
Experiment [4] is described as follows: Estrogenic activity at estrogen receptor in human MCF7:D5L cells co-expressing ERE assessed as induction of luciferase gene expression after 16 hrs by microplate reader. In kind it is cell-based. The essentials: as §1
Experiment [5] is filed under the species Homo sapiens. Put plainly: Estrogenic activity at estrogen receptor in human MCF7:D5L cells co-expressing ERE assessed as induction of luciferase gene expression at 1 micoM after 16 hrs by microplate reader relative to untreated vehicle control. Type of experiment: cell-based. The essentials: as §1
Experiment [6] relates to MCF7. Put plainly: Antiproliferative activity against estrogen-deficient human MCF7 cells at 10 uM after 72 hrs by MTT assay relative to untreated vehicle control. In kind it is functional. The essentials: as §2
Experiment [7] has as its system Ishikawa. Put plainly: Estrogenic activity at estrogen receptor in human Ishikawa cells assessed as induction of alkaline phosphatase expression at 1 uM after 72 hrs by microplate reader relative to untreated vehicle control. In kind it is cell-based. Put shortly: (§3)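 Ishikawa cells plated at 12,000/well in phenol red-free MEM, 1 µg/mL insulin, 5% DCC-FBS. Compounds up to 10 µM, or DMSO (0.1% final), added 24 h after plating. Alkaline phosphatase activity read 72 h later on a plate reader, as % of vehicle-treated cells. […] Three independent experiments in triplicate.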

Experiment [8] relates to Ishikawa. Nature of the experiment: Estrogenic activity at estrogen receptor in human Ishikawa cells assessed as induction of alkaline phosphatase expression at 10 uM after 72 hrs by microplate reader relative to untreated vehicle control. In kind it is cell-based. Put shortly: as §3
A short description of experiment [9]: Estrogenic activity at estrogen receptor in human Ishikawa cells assessed as induction of alkaline phosphatase expression after 72 hrs by microplate reader. In kind it is cell-based. Put shortly:
as §3

Experiment [10] relates to MCF7. Nature of the experiment: Growth stimulation of estrogen-deficient human MCF7 cells at 0.01 to 10 uM after 72 hrs by MTT assay. Type of experiment: functional, cell-based. The essentials:
as §2

In experiment [11] the test system is MCF7. Put plainly: Stimulation of proliferation of estrogen-deficient human MCF7 cells after 72 hrs by MTT assay. The note with it: MCF7, 72 h.
Experiment [12] deals with Ishikawa. Nature of the experiment: Estrogenic activity at estrogen receptor in human Ishikawa cells assessed as induction of alkaline phosphatase expression at => 0.1 nM after 72 hrs by microplate reader relative to untreated vehicle control in presence of 100 nM ER destabilizer fulvestrant. In kind it is cell-based. Put shortly: (§4)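 Separate wells received 100 nM PPT, or 100 nM MPP with or without 100 nM DPN. AlkP activity read 72 h after dosing, relative to vehicle. Mean ± SEM of three experiments in triplicate; t-test vs vehicle.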

The species entered for experiment [13] is Homo sapiens. Put plainly: Estrogenic activity at estrogen receptor in human MCF7:D5L cells co-expressing ERE assessed as induction of luciferase gene expression at => 0.1 nM after 16 hrs by microplate reader in presence of 100 nM ER destabilizer fulvestrant. Type of experiment: cell-based. The essentials:
(§5)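 Separate wells received 100 nM PPT, or 100 nM MPP with or without 100 nM DPN, added 72 h after plating. Luciferase measured 16 h later relative to vehicle. Mean ± SEM, three experiments in triplicate; t-test vs vehicle.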

Experiment [14] has as its system MCF7. Put plainly: Antiproliferative activity against estrogen-deficient human MCF7 cells after 72 hrs by MTT assay. In kind it is functional, cell-based. The note with it: MCF7, 72 h. Put shortly:
as §2

Experiment [15] concerns Ishikawa. Put plainly: Inhibition of estradiol-stimulated cell proliferation of human Ishikawa cells at 10 uM after 72 hrs by MTT assay. Type of experiment: functional, cell-based.
Experiment [16] has as its system MDA-MB-231. Nature of the experiment: Antiproliferative activity against ERalpha-deficient human MDA-MB-231 cells assessed as inhibition of cell proliferation at 10 uM after 72 hrs by MTT assay. Type of experiment: functional. Conditions: MDA-MB-231, 72 h. Put shortly:
(§6)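 MDA-MB-231 breast adenocarcinoma cells in phenol red-free MEM with 1 µg/mL insulin and 5% dextran-coated charcoal-treated FBS. Compound added 24 h after plating, DMSO vehicle at 0.1% final. Viable cells read 72 h later as MTT-formazan absorbance, 550 minus 690 nm reference, expressed as % of vehicle-treated cells.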

The subject of experiment [17] is MDA-MB-231. Nature of the experiment: Antiproliferative activity against ERalpha-deficient human MDA-MB-231 cells assessed as inhibition of cell proliferation at 1 uM after 72 hrs by MTT assay. Type of experiment: functional, cell-based. Put shortly:
as §6

For experiment [18], the system named is Ishikawa. Put plainly: Inhibition of estradiol-stimulated cell proliferation of human Ishikawa cells at 1 uM after 72 hrs by MTT assay. In kind it is functional, cell-based.
Experiment [19] has as its system Ishikawa. Put plainly: Growth stimulation of human Ishikawa cells at 10 uM after 72 hrs by MTT assay. In kind it is functional, cell-based.
The subject of experiment [20] is Ishikawa. Nature of the experiment: Estrogenic activity at estrogen receptor in human Ishikawa cells assessed as induction of alkaline phosphatase expression at 100 nM after 72 hrs by microplate reader. Type of experiment: cell-based. The essentials: as §4
For experiment [21], the species on record is Homo sapiens. Nature of the experiment: Estrogenic activity at estrogen receptor in human MCF7:D5L cells co-expressing ERE assessed as induction of luciferase gene expression at 100 nM after 16 hrs by microplate reader in presence of 100 nM ERalpha antagonist MPP. Type of experiment: functional, cell-based. Put shortly: as §5
Experiment [22] is filed under the species Homo sapiens. Put plainly: Estrogenic activity at estrogen receptor in human MCF7:D5L cells co-expressing ERE assessed as induction of luciferase gene expression at 100 nM after 16 hrs by microplate reader relative to untreated vehicle control. In kind it is cell-based. Put shortly:
as §5

Experiment [23] is described as follows: Estrogenic activity at estrogen receptor in human Ishikawa cells assessed as induction of alkaline phosphatase expression at 100 nM after 72 hrs by microplate reader relative to estradiol in presence of 100 nM ERalpha antagonist MPP. Type of experiment: functional. The essentials:
as §4

As for `COc1ccc(-c2coc3cc(OC(=O)CCl)cc(O)c3c2=O)cc1`, the Efficacy amounted to 1310% in [1]; 152% in experiment [2]; 823% in [5]; 155% in experiment [6]; 314% in experiment [7]; 354% in experiment [8]. In experiment [3], the result was inactive. For the same molecule, the values for the EC50 in experiment [4], in [9] and in experiment [11] were 140 nM, 470 nM and 550 nM, respectively. In addition, the result in [10] was Active.

For `C[C@]12CC[C@@H]3c4ccc(O)cc4CC[C@H]3[C@@H]1CC[C@@H]2O` [ESTRADIOL], the Efficacy in experiment [1] was 402%; in [2], 185%; in experiment [5], 402%; in experiment [6], 185%; in experiment [7] it was 440%; in experiment [8], 440%. Further, the outcome in experiment [12] and in experiment [13] was inactive. The figures for the 50% effective concentration (EC50) in [4], in [9] and in experiment [14] were 0.0196 nM, 0.0246 nM and 0.0064 nM, respectively.

As for `CCCCCCCCCCCNC(=O)Oc1cc(O)c2c(=O)c(-c3ccc(OC)cc3)coc2c1`, the Efficacy in experiment [1] amounted to 803%; in experiment [2], 117%; in experiment [5] it was 524%; in [6], 108%; in experiment [7], 203%; in experiment [8], 375%. Also, the inhibition result in experiment [15] and in [18] was “Active” throughout. Also, the outcome in experiment [3] and in experiment [10] was inactive. Further, the EC50 in experiment [4] worked out at 320 nM; in experiment [9] it was 1700 nM. In addition, the inhibition at 10 µM in [16] is 21%. Besides, the inhibition entry in [17] is “inactive”.

Take `COc1ccc(-c2coc3cc(OC(=O)NCCBr)cc(O)c3c2=O)cc1`: the Efficacy worked out at 1050% in [1]; 151% in experiment [2]; 531% in experiment [5]; 145% in [6]; 302% in experiment [7]; 440% in experiment [8]. Further, the result in [3] was inactive. Also, the EC50 worked out at 220 nM in experiment [4], 620 nM in experiment [9] and 420 nM in [11]. Also, the outcome in experiment [10] was Active.

Take `COc1ccc(-c2coc3cc(OC(=O)CBr)cc(O)c3c2=O)cc1`: the Efficacy in [1] was 1320%; in [2], 156%; in [5], 584%; in experiment [6], 154%; in experiment [7], 332%; in experiment [8], 387%. In addition, in [3], the outcome was inactive. The EC50 is 180 nM in [4], 520 nM in experiment [9] and 280 nM in experiment [11]. The outcome in [10] was Active.

Regarding `COc1ccc(-c2coc3cc(OC(=O)NCCCl)cc(O)c3c2=O)cc1`, the Efficacy in experiment [1] was determined as 1140%; in experiment [2] it was 139%; in experiment [5], 635%; in experiment [6], 166%; in experiment [7] it was 295%; in [8], 445%. The result in experiment [3] was inactive. For the same molecule, the EC50 in experiment [4] was 140 nM; in experiment [9], 660 nM; in experiment [11], 680 nM. The outcome in experiment [10] was Active.

Take `COc1ccc(-c2coc3cc(O)cc(O)c3c2=O)cc1` [BIOCHANIN]: the Efficacy in experiment [1] was found to be 733%; in experiment [2], 161%; in experiment [5], 490%; in [6] it was 167%; in experiment [7] it was 310%; in experiment [8], 309%. Also, the EC50 in experiment [4] was 300 nM; in experiment [9], 420 nM; in experiment [11], 210 nM. For the same molecule, the result in experiment [19] and in experiment [10] was Active.

Consider `CCCc1c(-c2ccc(O)cc2)nn(-c2ccc(O)cc2)c1-c1ccc(O)cc1` [PROPYLPYRAZOLETRIOL], for which the result in experiment [20] and in experiment [22] was Active. Besides, the result in experiment [21] was inactive. In addition, the Activity in experiment [23] turned out to be 70%.

As a reminder, the EC50 is the concentration giving half of the maximal effect. For orientation: inhibition means the change of the read-out against control, counted positive when it falls.
